The results in this text go back to ChEMBL document CHEMBL1811777, “Rational design of potent, small, synthetic allosteric inhibitors of thrombin” (J Med Chem, 2011).

Activity calls are given as the source filed them. No cut-off for these calls is given here.

Assay [1] has as its target T1, Prothrombin (Homo sapiens, UniProt P00734). The assay can be described thus: Inhibition of human alpha-thrombin assessed as spectrozyme TH hydrolysis after 10 mins by spectrophotometric analysis. The method, boiled down: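 Human α-thrombin (~5 nM initial) preincubated 10 min with inhibitor (4 μg/ml to 5 mg/ml stocks) at 25 °C. Buffer: 20 mM Tris-HCl pH 7.4, 100 mM NaCl, 2.5 mM CaCl2, 0.1% PEG 8000. Fractional residual activity fitted to logistic equation (Hill slope fixed at 1) for IC50 and efficacy ΔY.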

The subject of assay [2] is Plasma. The assay can be described thus: Anticoagulant activity in human plasma assessed as concentration required to double the prothrombin time. The class given is functional. In a few lines:
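One-stage recalcification PT on a fibrometer. 10 μL inhibitor brought to 100 μL with citrated human plasma, incubated 30 s at 37 °C, then 200 μL prewarmed thromboplastin added and clotting time recorded. Deionized water gave baseline clotting time. Duplicates; concentration doubling PT read from clotting time versus concentration.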

Assay [3] has as its system Plasma. The assay can be described thus: Anticoagulant activity in human plasma assessed as concentration required to double the activated partial thromboplastin time. The format is functional.
The target in assay [4] is T1, Prothrombin. The assay can be described thus: Non-competitive inhibition of human alpha-thrombin assessed as spectrozyme TH hydrolysis at 1.5 to 30 uM by Michaelis-Menten equation analysis. The method, boiled down: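 Spectrozyme TH (10 to 600 μM) hydrolysed by 5–10 nM human thrombin at fixed inhibitor levels (0–30 μM) in 20 mM Tris-HCl pH 7.4, 37 °C. Initial rate taken from linear A405 rise with under 10% substrate consumption. KM and VMAX obtained by fitting the Michaelis-Menten equation.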

Regarding `CCOC(=O)c1c(C)oc2cc(OC(C)C)c(OCc3oc4cc(OC(C)C)c(OS(=O)(=O)O)cc4c3C(=O)OCC)cc12`, on Prothrombin [1] (read-out: IC50), the IC50 is 30 µM.

Turning to `CCOC(=O)c1c(C)oc2cc(OC(=O)c3ccc(OC)cc3)c(OS(=O)(=O)[O-])cc12.[Na+]`, the IC50 at Prothrombin [1] (read-out: IC50) is 520 µM. Moreover, the 2PT in the assay on Plasma [2] is 1200 µM. Also, the 2aPTT in the assay with Plasma [3] was 1250 µM.

With `COc1cc2oc(C)c(C(=O)O)c2cc1OCc1oc2cc(OC)c(OS(=O)(=O)[O-])cc2c1C(=O)O.[Na+]`, the IC50 at Prothrombin [1] (read-out: IC50) came out at 374 µM. For the same compound, the 2aPTT in the assay on Plasma [3] was above 1000 µM.

In the case of `COCCOC(=O)c1c(C)oc2cc(OC)c(OS(=O)(=O)O)cc12`, the IC50 at Prothrombin [1] (read-out: IC50) was above 2000 µM.

For the compound `CCOC(=O)c1c(C)oc2cc(OC(=O)N3CCOCC3)c(OS(=O)(=O)O)cc12`, the IC50 on Prothrombin [1] (read-out: IC50) was above 25000 µM.

With `CCOC(=O)c1c(CN2CCOCC2)oc2cc(OC)c(OS(=O)(=O)O)cc12`, the IC50 at Prothrombin [1] (read-out: IC50) was above 7000 µM.

`COCCOC(=O)c1c(C)oc2cc(OC)c(OCc3oc4cc(OC)c(OS(=O)(=O)[O-])cc4c3C(=O)OCCOC)cc12.[Na+]`: the IC50 at Prothrombin [1] (read-out: IC50) is 375 µM. Also, the 2aPTT in the assay on Plasma [3] was above 1000 µM.

On to `CCOC(=O)c1c(C)oc2cc(OCC)c(OCc3oc4cc(OCC)c(OS(=O)(=O)[O-])cc4c3C(=O)OCC)cc12.[Na+]`, for which, on Prothrombin [1] (read-out: IC50), the IC50 stood at 121 µM. Further, in the assay on Plasma [3], the 2aPTT stood at 530 µM.

As for `COc1cc2oc(C)c(C(=O)N3CCOCC3)c2cc1OS(=O)(=O)O`, on Prothrombin [1] (read-out: IC50), the IC50 was above 2000 µM.

In the case of `CCOC(=O)c1c(C)oc2cc(OC)c(OCc3oc4cc(OS(=O)(=O)O)c(OS(=O)(=O)O)cc4c3C(=O)OCC)cc12`, the IC50 at Prothrombin [1] (read-out: IC50) was 365 µM; at Prothrombin [1] (read-out: pIC50 (converted)), 363 µM.

As to `COc1cc2oc(C)c(C(=O)N3CCOCC3)c2cc1OCc1oc2cc(OC)c(OS(=O)(=O)[O-])cc2c1C(=O)N1CCOCC1.[Na+]`, the IC50 at Prothrombin [1] (read-out: IC50) was above 7100 µM. For the same compound, the 2aPTT in the assay with Plasma [3] is above 1000 µM.

With `CCOC(=O)c1c(COc2cc3c(C(=O)OCC)c(CN4CCOCC4)oc3cc2OC)oc2cc(OC)c(OS(=O)(=O)O)cc12`, the IC50 on Prothrombin [1] (read-out: IC50) and on Prothrombin [1] (read-out: pIC50 (converted)) was 129 µM throughout.

Turning to `CCOC(=O)c1c(C)oc2cc(OCc3oc4cc(OC)c(OS(=O)(=O)O)cc4c3C(=O)OCC)c(OS(=O)(=O)O)cc12`, the IC50 on Prothrombin [1] (read-out: IC50) was 764 µM; at Prothrombin [1] (read-out: pIC50 (converted)), 759 µM.

In the case of `COc1cc2oc(C)c(C(=O)N3CCCCC3)c2cc1OS(=O)(=O)O`, the IC50 at Prothrombin [1] (read-out: IC50) was above 2000 µM.

`C=CCOC(=O)c1c(C)oc2cc(OC)c(OS(=O)(=O)O)cc12`: the IC50 on Prothrombin [1] (read-out: IC50) was above 3000 µM.

Take `COC(=O)c1c(C)oc2cc(OC)c(OCc3oc4cc(OC)c(OS(=O)(=O)[O-])cc4c3C(=O)OC)cc12.[Na+]`: the IC50 at Prothrombin [1] (read-out: IC50) was 37 µM; on Prothrombin [1] (read-out: pIC50 (converted)), 37.2 µM. Moreover, the 2PT in the assay on Plasma [2] was 850 µM. For the same compound, the 2aPTT in the assay with Plasma [3] is above 1000 µM.

On to `COc1cc2oc(C)c(C(=O)OC(C)(C)C)c2cc1OCc1oc2cc(OC)c(OS(=O)(=O)[O-])cc2c1C(=O)OC(C)(C)C.[Na+]`, for which the IC50 at Prothrombin [1] (read-out: IC50) is 7.3 µM; at Prothrombin [1] (read-out: pIC50 (converted)), 7.24 µM. Also, the 2aPTT with Plasma [3] was found to be 355 µM.

Consider `CCOC(=O)c1c(C)oc2cc(OC)c(OCc3oc4cc(OC)c(OS(=O)(=O)[O-])cc4c3C(=O)OCC)cc12.[Na+]`, for which, on Prothrombin [1] (read-out: IC50), the IC50 came to 60 µM. For the same compound, the inhibition entry at Prothrombin [4] was “Active”. Moreover, the 2PT in the assay with Plasma [2] turned out to be 2100 µM. For the same compound, the 2aPTT with Plasma [3] worked out at 740 µM.

On to `CCOC(=O)c1c(C)oc2cc(OCC)c(OS(=O)(=O)O)cc12`, for which the IC50 was 20600 µM on Prothrombin [1] (read-out: IC50) and 20000 µM on Prothrombin [1] (read-out: pIC50 (converted)).

Take `CCOC(=O)c1c(C)oc2cc(OCOC)c(OS(=O)(=O)[O-])cc12.[Na+]`: at Prothrombin [1] (read-out: IC50), the IC50 is above 16000 µM. Also, the 2aPTT with Plasma [3] is above 1200 µM.

`COc1cc2oc(C)c(C(=O)OC(C)(C)C)c2cc1OS(=O)(=O)[O-].[Na+]`: on Prothrombin [1] (read-out: IC50), the IC50 was above 3000 µM. Besides, the 2aPTT with Plasma [3] was above 2000 µM.

Turning to `CCOC(=O)c1c(C)oc2cc(OC(C)C)c(OS(=O)(=O)O)cc12`, at Prothrombin [1] (read-out: IC50), the IC50 was 13700 µM.

Consider `COC(=O)c1c(C)oc2cc(OC)c(OS(=O)(=O)O)cc12`, for which, at Prothrombin [1] (read-out: IC50), the IC50 is above 3000 µM.

Turning to `CCOC(=O)c1c(C)oc2cc(OC)c(OS(=O)(=O)O)cc12`, the IC50 on Prothrombin [1] (read-out: IC50) is above 2500 µM.
